High-throughput results deposited in PubChem by Broad Institute.
Pf Dd2 inh = inhibitors of Plasmodium falciparum Dd2 growth; 94,000 compounds, 2.3% hits; P. falciparum Dd2 growth, SYBR Green, 72 h; hits give low values; activity change, % at 10 µM; AID 1159554; in the data active = activity change below about -80%
KDM4C inh = blocks human GASC-1 (KDM4C) demethylase activity; GST-KDM4C 2-372, H3K9me3 peptide, LANCE TR-FRET; 96,000 compounds, 0.15% hits; Q9H3R0; inhibition, % at 12.5 µM; AID 720574;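 active = mean replicate inhibition above about 25%, with at least 55% of replicates also reaching it, limit read from the data, passing the limit was not always enough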
Target sequence (Q9H3R0 2-372 limits assumed): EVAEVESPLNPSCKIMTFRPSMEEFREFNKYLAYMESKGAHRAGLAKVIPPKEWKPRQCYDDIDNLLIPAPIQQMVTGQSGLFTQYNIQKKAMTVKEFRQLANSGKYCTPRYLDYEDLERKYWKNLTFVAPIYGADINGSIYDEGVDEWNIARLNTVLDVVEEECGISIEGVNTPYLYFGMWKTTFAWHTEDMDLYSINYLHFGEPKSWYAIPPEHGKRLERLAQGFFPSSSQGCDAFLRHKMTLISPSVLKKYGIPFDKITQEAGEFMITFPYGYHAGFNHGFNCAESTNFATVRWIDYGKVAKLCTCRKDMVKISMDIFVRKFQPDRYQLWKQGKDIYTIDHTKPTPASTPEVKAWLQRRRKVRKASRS
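Material: GST-tagged GASC-1 (JMJD2C) catalytic fragment, aa 2-372 / Quantity: enzyme final amount 10 nM / Medium: HEPES buffer, pH 7.5, plus ascorbate / Doses: one test concentration per compound / Incubation: 30 min reaction, 60 min detection, RT / Measured by: LANCE TR-FRET / Read-out: inhibition from TR-FRET ratio decrease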
T cruzi growth = inhibitors of T. cruzi proliferation; T. cruzi beta-gal in NIH3T3, GalScreen luminescence, 90 h; inhibition, % at 8.34 µM; 77,000 compounds, 5.9% hits; AID 624255;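 active = mean inhibition above about 93%, with at least 55% of replicates each passing it, limit read from the data, passing the limit was not always enough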
IDH1 R132H inh = IDH1 R132H (human) inhibition; IDH1 R132H reductase, diaphorase/resazurin fluorescence, 60 min; inhibition, % at 10 µM; 70,000 compounds, 0.18% hits; AID 624101; in the data active = inhibition above about 34%;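 note: 0% = DMSO and 100% = no enzyme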
Numbers without * were called inactive; / = no result given. Only some compounds are listed: those with a hit (about 5.8% of all), similar ones and a draw of the others.

SMILES | Pf Dd2 inh | KDM4C inh | T cruzi growth | IDH1 R132H inh
CN(CC(=O)Nc1ccc(F)cc1F)S(=O)(=O)c1ccccc1 | / | / | / | 0
OC[C@@H]1Nc2ccc(-c3ccccc3)cc2[C@H]2[C@@H]1CCN2Cc1ccccc1F | -23 | 0 | 50 | /
Cc1ccccc1NC(=O)CN(c1ccc(Br)cc1)S(C)(=O)=O | / | / | / | 1
CC(C)NC(=O)Nc1ccc2c(c1)CC(=O)N([C@@H](C)CO)C[C@@H](C)[C@H](CN(C)Cc1ccncc1)O2 | 3 | 1 | / | 43*
COc1ccc(C2OCC3C(c4cc(OC)c5c(c4)OCO5)OCC23)cc1OC (centres undefined) | / | / | / | -1
C[C@H](CO)N1C[C@H](C)[C@@H](CN(C)C(=O)C2CC2)Oc2cc(C3=CCCC3)ccc2S1(=O)=O | -11 | 0 | 73 | /
C[C@@H]1CN([C@@H](C)CO)C(=O)c2cc(NC(=O)Nc3ccc4c(c3)OCO4)ccc2O[C@@H](C)CCCCO[C@@H]1CN(C)C | / | 2 | 26 | /
CC(=O)N(C)C[C@@H]1Oc2cc(C#CC3CCCC3)ccc2S(=O)(=O)N([C@@H](C)CO)C[C@@H]1C | -40 | 0 | 88 | /
C[C@H]1CN([C@@H](C)CO)S(=O)(=O)c2ccc(/C=C/c3ccccc3)cc2O[C@@H]1CN(C)C(=O)c1ccccc1 | -73 | -5 | 125* | 0
C[C@@H]1CN([C@@H](C)CO)C(=O)c2cc(NC(=O)Nc3ccc(F)cc3)ccc2O[C@@H](C)CCCCO[C@@H]1CN(C)Cc1ccc2c(c1)OCO2 | -83* | -1 | 75 | /
COc1ccc(CN(C)C[C@H]2Oc3c(NC(=O)c4ccc(-c5nccs5)cc4)cccc3C(=O)N([C@@H](C)CO)C[C@H]2C)cc1 | -82* | -1 | / | -8
C[C@H]1CCCCO[C@@H](CN(C)CC2CCCCC2)[C@@H](C)CN([C@@H](C)CO)C(=O)c2cc(NC(=O)CCCN(C)C)ccc2O1 | -89* | 1 | 18 | /
C[C@H](CO)N1C[C@H](C)[C@@H](CN(C)C(=O)C2CCCCC2)Oc2cc(C#CCN(C)C)ccc2S1(=O)=O | -18 | 0 | / | /
COc1ccc(C)cc1S(=O)(=O)NCc1ccncc1 | / | / | / | 0
COc1ccccc1-c1ccc2c(c1)O[C@H](CN(C)C)[C@@H](C)CN([C@H](C)CO)S2(=O)=O | -11 | 1 | 19 | -2
CC(C)NC(=O)N1[C@H](CO)[C@@H](c2ccccc2)C12CN(Cc1ccc(Cl)cc1)C2 | -88* | -1 | / | /
CCCC#Cc1ccc2c(c1)[C@@H]1[C@@H](CCN1S(=O)(=O)c1ccccc1C)[C@@H](CO)N2 | -84* | -1 | / | /
COCC#Cc1ccc([C@H]2[C@H]3CN(S(=O)(=O)c4ccccc4C)CCCCN3[C@H]2CO)cc1 | -24 | -2 | 95 | /
CC(C)(O)C#Cc1ccc([C@H]2[C@H]3CN(Cc4ccccc4F)CCCCN3[C@H]2CO)cc1 | -22 | 2 | 44 | /
Cc1cccc(N(CC(=O)Nc2ccc(I)cc2C)S(C)(=O)=O)c1 | / | / | / | 0
C[C@@H]1CCCCO[C@@H](CN(C)C(=O)Nc2ccc3c(c2)OCO3)[C@H](C)CN([C@H](C)CO)C(=O)c2cc(NC(=O)Nc3cccc4ccccc34)ccc2O1 | -12 | -1 | / | 4
C[C@@H]1CCCCO[C@H](CN(C)Cc2ccc(Cl)c(Cl)c2)[C@@H](C)CN([C@H](C)CO)C(=O)c2cc(NC(=O)CCCCCC(=O)Nc3ccccc3N)ccc2O1 | -90* | -1 | / | 0
CCCN(C)C[C@@H]1Oc2cc(C#Cc3cccnc3)ccc2S(=O)(=O)N([C@H](C)CO)C[C@@H]1C | -88* | 6 | 51 | 1
O=C(NCCNC(=O)c1ccccc1[N+](=O)[O-])c1ccc(F)cc1 | / | / | / | 0
Cc1noc(C)c1S(=O)(=O)N(C)C[C@H]1OCCCC[C@@H](C)Oc2ccc(NC(=O)Nc3ccc4c(c3)OCO4)cc2C(=O)N([C@@H](C)CO)C[C@@H]1C | -86* | 0 | 82 | 1
SMILES | Pf Dd2 inh | KDM4C inh | T cruzi growth | IDH1 R132H inh
COc1ccc(NC(=O)N(C)C[C@H]2Oc3ccc(NC(=O)Nc4ccc(C(F)(F)F)cc4)cc3CC(=O)N([C@H](C)CO)C[C@@H]2C)cc1 | -88* | -1 | 35 | 1
Cc1cc(C)c(NC(=O)CN(C)S(=O)(=O)c2ccc(F)cc2)c(C)c1 | / | / | / | 0
O=C(CSc1nc2ccccc2[nH]1)Nc1ccc(Cl)cc1O | / | / | / | 0
CCN(C[C@H]1N[C@H](CO)[C@H]1c1ccc(C2=CCCC2)cc1)C(=O)c1cccnc1 | 10 | 1 | -13 | /
COc1cccc(S(=O)(=O)N(C)C[C@@H]2OCc3ccccc3-c3c(n(C)c4ccccc34)C(=O)N([C@@H](C)CO)C[C@@H]2C)c1 | -85* | -4 | 79 | 0
C[C@H]1CN([C@@H](C)CO)S(=O)(=O)c2ccc(-c3cncnc3)cc2O[C@@H]1CN(C)C(=O)C1CCCCC1 | -28 | 35* | / | /
CC(C)NC[C@@H]1[C@@H](c2ccc(C3=CCCCC3)cc2)[C@@H](CO)N1C(=O)CC1CC1 | -83* | / | / | /
CCc1cccc(C)c1NC(=O)COc1ccc(NC(C)=O)cc1 | / | / | / | 0
C[C@@H]1CN([C@H](C)CO)C(=O)c2cc(C#CCc3ccccc3)cnc2O[C@@H]1CN(C)CC1CC1 | -81* | -1 | 26 | -2
COC(=O)c1ccc(CSc2nnc(CN3CCOCC3)n2C)cc1 | / | / | / | 0
C[C@@H]1CN([C@H](C)CO)S(=O)(=O)c2ccc(C#Cc3ccncc3)cc2O[C@@H]1CN(C)C(=O)Nc1ccc2c(c1)OCO2 | -52 | 4 | 25 | /
Cn1c(SCC(=O)Nc2ccc(Oc3ccccc3)cc2)nnc1-c1ccccn1 | / | / | / | 0
CC(=O)Nc1ccccc1C(=O)OCc1cccc(C(=O)c2ccccc2)c1 | / | / | / | 1
CC1(C)NC(=O)N(CCCOc2ccccc2CO)C1=O | / | / | / | 0
CO[C@H]1CN(C)C(=O)c2ccc(NC(=O)c3ccccc3)cc2OC[C@@H](C)N(C)C[C@@H]1C | / | 0 | 6 | 0
CCC(=O)N1CCC2(CC1)CN(Cc1cc(F)ccc1F)[C@H](CO)c1[nH]c3cc(OC)ccc3c12 | -87* | 0 | / | /
C[C@H](CO)N1C[C@H](C)[C@@H](CN(C)Cc2ccc3c(c2)OCO3)Oc2ccc(NC(=O)Nc3ccc4c(c3)OCO4)cc2CC1=O | -91* | -4 | 79 | 0
C[C@@H]1CN([C@@H](C)CO)S(=O)(=O)c2ccc(C3=CCCCC3)cc2O[C@H]1CN(C)C(=O)Cc1cccnc1 | -31 | 0 | 60 | 45*
CC(C)NC(=O)Nc1ccc2c(c1)C(=O)N([C@@H](C)CO)C[C@@H](C)[C@H](CN(C)C(=O)Nc1cccc3ccccc13)OCCCC[C@H](C)O2 | -86* | 0 | -65 | /
C[C@@H]1CCCCO[C@@H](CN(C)Cc2ccc(C(F)(F)F)cc2)[C@H](C)CN([C@@H](C)CO)C(=O)c2cc(NC(=O)Cc3ccccc3)ccc2O1 | -86* | 0 | -11 | 1
